Source: ChEMBL document CHEMBL1132576, “Tetrahydrobenzindoles: selective antagonists of the 5-HT7 receptor” (J Med Chem, 1999)

How the values were obtained:
[1] = molecular target: Serotonin 2 (5-HT2) receptor (Rattus norvegicus, UniProt P30994+P08909+P14842); experiment: Compound was evaluated for its ability to displace [3H]ketanserin binding from […] rat cerebral cortex membranes 5-hydroxytryptamine 2 receptor; type: tissue-based
Outline: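 Displacement of [³H]ketanserin from 5-HT2 sites in rat cerebral cortex membranes. Values reported as pKi, each the mean of at least two determinations, each within 0.2 log unit of the mean.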

[2] = molecular target: 5-hydroxytryptamine receptor 7 (Homo sapiens, UniProt P34969); experiment: Compound was evaluated for its ability to displace [3H]5-CT binding from cloned human 5-hydroxytryptamine 7 receptor expressed in COS-7 cells.; type: cell-based
Chain of 5-hydroxytryptamine receptor 7 (P34969 whole entry): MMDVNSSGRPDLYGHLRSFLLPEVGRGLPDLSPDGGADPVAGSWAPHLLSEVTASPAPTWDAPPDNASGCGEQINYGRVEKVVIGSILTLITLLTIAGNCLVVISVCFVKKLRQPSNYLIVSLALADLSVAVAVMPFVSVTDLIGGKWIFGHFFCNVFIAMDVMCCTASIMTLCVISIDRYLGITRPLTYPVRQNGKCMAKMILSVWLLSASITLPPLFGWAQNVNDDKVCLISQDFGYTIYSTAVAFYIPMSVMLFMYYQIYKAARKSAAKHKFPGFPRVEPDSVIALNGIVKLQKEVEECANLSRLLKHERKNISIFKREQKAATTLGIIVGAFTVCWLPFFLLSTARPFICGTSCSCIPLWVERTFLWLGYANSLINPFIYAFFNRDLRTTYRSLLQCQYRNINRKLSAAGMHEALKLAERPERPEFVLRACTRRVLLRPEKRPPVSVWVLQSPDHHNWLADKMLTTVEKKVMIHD
Outline: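 Radioligand displacement of [³H]5-CT from cloned human 5-HT7 receptor expressed in COS-7 cells. Values reported as pKi, each the mean of at least two determinations, each within 0.2 log unit of the mean.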

D(2) dopamine receptor = D(2) dopamine receptor (Rattus norvegicus, UniProt P61169); experiment: Compound was evaluated for its ability to displace [3H]spiperone binding from Dopamine receptor D2 in rat striatum.
Chain of D(2) dopamine receptor (P61169 whole entry): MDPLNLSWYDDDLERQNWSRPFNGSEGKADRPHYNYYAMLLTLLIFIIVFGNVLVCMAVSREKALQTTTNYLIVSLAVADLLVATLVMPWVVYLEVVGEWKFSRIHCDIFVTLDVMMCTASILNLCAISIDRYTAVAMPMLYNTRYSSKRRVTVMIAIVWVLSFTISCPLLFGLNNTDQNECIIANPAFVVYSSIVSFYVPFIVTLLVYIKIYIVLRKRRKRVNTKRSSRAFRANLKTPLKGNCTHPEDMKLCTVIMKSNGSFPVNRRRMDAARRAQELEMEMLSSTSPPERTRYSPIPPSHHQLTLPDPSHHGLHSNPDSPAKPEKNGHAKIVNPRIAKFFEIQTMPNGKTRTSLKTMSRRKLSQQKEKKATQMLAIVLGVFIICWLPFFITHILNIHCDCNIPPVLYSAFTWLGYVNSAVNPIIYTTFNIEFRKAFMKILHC
Outline: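 Dopamine D2 binding was run in rat striatum with [3H]spiperone as radioligand. Values are pKi, mean of at least two determinations, each within 0.2 log unit of the mean.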

[3] = molecular target: 5-hydroxytryptamine receptor 4 (Cavia porcellus, UniProt O70528); experiment: Compound was evaluated for its ability to displace [3H]GR-113808 binding from 5-hydroxytryptamine 4 receptor in guinea pig striatum.
Chain of 5-hydroxytryptamine receptor 4 (O70528 whole entry): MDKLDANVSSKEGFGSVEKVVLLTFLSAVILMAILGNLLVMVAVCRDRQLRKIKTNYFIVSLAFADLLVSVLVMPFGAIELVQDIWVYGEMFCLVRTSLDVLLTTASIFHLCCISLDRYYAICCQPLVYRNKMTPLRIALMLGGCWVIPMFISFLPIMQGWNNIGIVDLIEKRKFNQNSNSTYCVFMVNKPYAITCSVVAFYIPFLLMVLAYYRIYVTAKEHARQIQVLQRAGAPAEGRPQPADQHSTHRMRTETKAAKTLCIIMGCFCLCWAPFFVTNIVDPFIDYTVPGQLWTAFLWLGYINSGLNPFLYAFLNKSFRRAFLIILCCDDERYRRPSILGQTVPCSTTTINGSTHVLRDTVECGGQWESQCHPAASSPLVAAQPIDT
Outline: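 Competition binding in guinea-pig striatum using [3H]GR-113808 at 5-HT4 sites. pKi is the mean of at least two determinations, each within 0.2 log unit of the mean.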

[4] = molecular target: 5-hydroxytryptamine receptor 6 (Homo sapiens, UniProt P50406); experiment: Compound was evaluated for its ability to displace [3H]LSD binding from human recombinant 5-hydroxytryptamine 6 receptor
Chain of 5-hydroxytryptamine receptor 6 (P50406 whole entry): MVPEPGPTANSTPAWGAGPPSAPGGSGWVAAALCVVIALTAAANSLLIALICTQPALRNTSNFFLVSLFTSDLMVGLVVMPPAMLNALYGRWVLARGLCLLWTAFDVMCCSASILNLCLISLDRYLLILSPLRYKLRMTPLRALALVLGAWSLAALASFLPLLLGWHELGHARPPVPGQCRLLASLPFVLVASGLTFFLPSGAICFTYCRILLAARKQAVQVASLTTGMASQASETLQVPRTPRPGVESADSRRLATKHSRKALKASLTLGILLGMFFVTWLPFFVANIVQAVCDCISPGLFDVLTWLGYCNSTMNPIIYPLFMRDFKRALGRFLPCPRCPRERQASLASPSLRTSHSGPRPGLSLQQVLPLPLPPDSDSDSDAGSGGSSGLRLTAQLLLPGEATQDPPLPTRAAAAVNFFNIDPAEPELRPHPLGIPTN
Outline: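 Displacement of [3H]LSD from human recombinant 5-HT6 receptor expressed in mammalian cells. pKi is the mean of at least two determinations, each lying within 0.2 log unit of the mean.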

[5] = molecular target: T1, 5-hydroxytryptamine receptor 1A (Homo sapiens, UniProt P08908); experiment: Compound was evaluated for its ability to displace [3H]8-OH-DPAT binding from human 5-hydroxytryptamine 1A receptor in mammalian cells; type: cell-based
T1 sequence (P08908 whole entry): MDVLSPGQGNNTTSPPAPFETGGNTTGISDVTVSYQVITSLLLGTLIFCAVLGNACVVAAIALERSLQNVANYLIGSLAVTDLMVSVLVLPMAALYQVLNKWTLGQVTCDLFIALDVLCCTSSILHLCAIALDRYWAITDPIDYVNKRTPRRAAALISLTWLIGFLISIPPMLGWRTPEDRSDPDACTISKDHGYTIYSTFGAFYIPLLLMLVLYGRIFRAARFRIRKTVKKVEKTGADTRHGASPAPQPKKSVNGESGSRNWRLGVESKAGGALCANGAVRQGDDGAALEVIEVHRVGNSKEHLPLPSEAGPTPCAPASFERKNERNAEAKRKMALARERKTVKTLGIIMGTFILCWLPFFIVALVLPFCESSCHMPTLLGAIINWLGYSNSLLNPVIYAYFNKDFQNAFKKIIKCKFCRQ
Outline: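 Radioligand displacement at human recombinant 5-HT1A receptor expressed in mammalian cells, labelled with [3H]8-OH-DPAT. Affinity reported as pKi, mean of at least two determinations, each within 0.2 log unit of the mean.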

SMILES	Log Ki [1]	Ki [2]	Ki (D(2) dopamine receptor)	Ki [3]	Ki [4]	Ki [5]
COc1ccccc1N1CCN(CCCCC23CCCc4cccc(c42)NC3=O)CC1 (stereo not given)	-6.95	5.13 nM				
O=C1Nc2cccc3c2C1(CCCCN1CCN(c2ccccc2)CC1)CCC3 (stereo not given)	-7.37	3.31 nM				
O=C1Nc2cccc3c2C1(CCCCN1CCN(C2CCCCC2)CC1)CCC3 (stereo not given)	> -6	> 1000 nM				
N#Cc1ccccc1N1CCN(CCCCC23CCCc4cccc(c42)NC3=O)CC1 (stereo not given)	-6.98	3.8 nM				
O=C1Nc2cccc3c2C1(CCN1CCN(c2ccccc2)CC1)CCC3 (stereo not given)	-8.27	102 nM				
O=C1Nc2cccc3c2C1(CCCCN1CC=C(c2ccccc2)CC1)CCC3 (stereo not given)	-7.01	2.14 nM	105 nM	> 1000 nM	525 nM	170 nM
O=C1Nc2cccc3c2C1(CCCCN1CCN(c2ccccn2)CC1)CCC3 (stereo not given)	-7.27	1.86 nM				
O=C1Nc2cccc3c2C1(CCCN1CCN(c2ccccc2)CC1)CCC3 (stereo not given)	-7.79	5.25 nM				
